{
  "source": "PubChem BioAssay AID651921",
  "about": "(Vanderbilt Specialized Chemistry Center, 2012)",
  "target": "Muscarinic acetylcholine receptor M1 (Rattus norvegicus) (UniProt P08482)",
  "sequence (P08482 whole entry, looked up)": "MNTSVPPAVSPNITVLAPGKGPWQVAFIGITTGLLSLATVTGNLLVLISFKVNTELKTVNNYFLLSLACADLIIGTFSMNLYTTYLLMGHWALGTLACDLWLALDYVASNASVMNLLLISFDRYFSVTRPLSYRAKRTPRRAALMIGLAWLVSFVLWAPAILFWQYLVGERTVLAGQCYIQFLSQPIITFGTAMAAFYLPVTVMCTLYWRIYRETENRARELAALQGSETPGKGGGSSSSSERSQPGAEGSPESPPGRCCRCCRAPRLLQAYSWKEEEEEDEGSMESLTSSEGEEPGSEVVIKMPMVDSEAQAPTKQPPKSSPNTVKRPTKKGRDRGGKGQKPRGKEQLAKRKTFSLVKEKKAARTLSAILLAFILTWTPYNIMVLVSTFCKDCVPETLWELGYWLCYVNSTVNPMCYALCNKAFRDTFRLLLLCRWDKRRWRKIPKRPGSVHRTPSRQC",
  "assay": "ACh response enhancement at rat M1 – CHO cells, selectivity assay for M5 PAM project (AID 651921)",
  "summary_of_the_method": "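Test system: CHO-K1 cell line; Reagent: acetylcholine, EC20; Timing: 1.5 min compound, 50 s agonist, 25 °C; Signal: calcium fluorescence; Evaluation: baseline-normalized signal as percent of maximal acetylcholine response.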",
  "note": "The source made the active and inactive calls. No rule for the calls is given here.",
  "data": [
    {"smiles": "O=C1C(=O)N(CCOc2ccccc2)c2ccc(OC(F)(F)F)cc21", "values": [
      {"measurement": "outcome", "result": "inactive"}
    ]}
  ]
}
